Screening results from PubChem BioAssay.
SIAE inh – human SIAE inhibitors, primary screen, biochemical, fluorescence polarization, FP-Rh probe, 1536-well HTS; Sialate O-acetylesterase (Homo sapiens), Q9HAT2; inhibition, % at 9.66 µM; SIAE FP-Rh probe binding; 370,000 compounds, 0.69% hits;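 active = inhibition above a cutoff: mean of compounds within the control limits plus 3 SD of those, cut at about 17% in these data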
mABHD4 FP – ABHD4 inhibitors, primary screen, biochemical, fluorescence polarization, mouse; (Lyso)-N-acylphosphatidylethanolamine lipase (Mus musculus), Q8VD66; purified mABHD4, FP-Rh probe fluorescence polarization; inhibition, % at 8.92 µM; 370,000 compounds, 0.54% hits;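 active = inhibition exceeding the mean over every tested compound plus 3 SD, cut at about 30% in these data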
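Assay system: wild-type mouse ABHD4 protein; compound: single nominal dose of 8.92 µM, 0.89% DMSO final; schedule: 45 min + 60 min at 25 °C; measured by: FP readout, ex 525 nm / em 598 nm; evaluation: % inhibition of FP-Rh probe binding versus controls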
JMJD2C inh – inhibitors of GASC-1 histone demethylase, primary screen, biochemical, fluorescence, DELFIA europium. GST-JMJD2C(1-420) H3K9me3 demethylation. 330,000 compounds, 0.069% hits. Lysine-specific demethylase 4C (Homo sapiens), Q9H3R0. inhibition, % at 2.35 µM;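 active = more than half of a compound's replicate wells show inhibition beyond 50%, single wells judged on their own value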;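 also: signal counts dimethyl H3K9 product captured on neutravidin plate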
PRMT1 inh – PRMT1 methyltransferase inhibitors, primary screen, biochemical, fluorescence polarization; recombinant PRMT1, activity-based probe fluorescence polarization; inhibition, % at 2.79 µM; 370,000 compounds, 1.3% hits; AID 652257, 2013;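 active = inhibition above about 21% made by adding two undisclosed values, limit read from the data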
Target sequence (Q99873 whole entry, looked up): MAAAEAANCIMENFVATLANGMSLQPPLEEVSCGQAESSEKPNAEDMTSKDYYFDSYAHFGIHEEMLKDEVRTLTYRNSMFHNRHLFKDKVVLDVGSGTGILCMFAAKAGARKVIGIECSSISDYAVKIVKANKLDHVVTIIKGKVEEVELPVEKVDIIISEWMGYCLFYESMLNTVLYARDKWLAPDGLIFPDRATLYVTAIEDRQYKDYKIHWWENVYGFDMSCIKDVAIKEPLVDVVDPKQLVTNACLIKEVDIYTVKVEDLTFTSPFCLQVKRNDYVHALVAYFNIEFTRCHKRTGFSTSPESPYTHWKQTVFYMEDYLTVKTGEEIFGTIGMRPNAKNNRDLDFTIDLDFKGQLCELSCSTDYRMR
HTRA1 inhibitor – HTRA1 serine protease inhibitors, primary screen, biochemical, fluorescence polarization, HTS; inhibition, % at 5.96 µM; 340,000 compounds, 0.5% hits; Q92743; recombinant HTRA1, FP-rhodamine activity-based probe; in the data active = inhibition above about 36%
PRMT1 confirm – PRMT1 methyltransferase inhibitors, confirmation, biochemical, fluorescence polarization, triplicate; shares compounds with PRMT1 inh; recombinant His-PRMT1, activity-based probe fluorescence polarization; inhibition, % at 2.79 µM; 3,300 compounds, 42% hits; AID 687036, 2013;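 active = mean inhibition across replicates above the hit cutoff derived for the earlier primary screen, cut at about 22% in these data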
A number is an active result; 0 = inactive; - = not tested or not shown. In the library only some 2.4% were active in any assay of this set; here they are far more common.

SMILES	SIAE inh	mABHD4 FP	JMJD2C inh	PRMT1 inh	HTRA1 inhibitor	PRMT1 confirm
CCOc1cc(/C=C2\C(=O)N(Cc3ccco3)C(C)=C2C(=O)OC)ccc1O	0	0	0	45.5	0	0
COC(=O)[C@]12C[C@H](CC(=O)NCc3cccs3)C(=O)N(Cc3ccco3)C1=C[C@H](C1CCCC1)O[C@@H]2C	0	0	-	0	-	-
O=C(CSc1ncccn1)c1ccccc1Br	0	0	0	57	0	38
Cc1ccc(/C=C/C(=O)N2CCN(c3ncccn3)CC2)o1	0	0	0	50	0	36
O=C(O)c1ccc(C2NCC(c3ccccc3Cl)c3c2[nH]c2ccccc32)cc1 (stereo unspecified)	0	0	0	0	0	-
COC(=O)C1CN(Cc2cn(Cc3ccc(F)cc3)nn2)CCS(=O)(=O)N1Cc1ccc(C)cc1 (stereo unspecified)	0	0	-	0	-	-
Oc1ccc(CNc2cccnc2)c2cccnc12	0	0	-	39.3	-	34.3
CC(C)C(=O)N1CC[C@H]2[C@H](CCCN2Cc2ccc(F)cc2)C1	0	0	-	0	-	-
CCOC(=O)C1CCCN(C2CC(=O)N(c3ccc(C)c(C)c3)C2=O)C1 (stereo unspecified)	0	0	0	45.9	0	0
CCC(=O)NC(c1ccc(OC)cc1)c1c(O)ccc2ccccc12 (stereo unspecified)	0	0	0	0	0	-
COc1ccc2[nH]c(C)c(CCN(Cc3cccs3)C(=S)Nc3ccccc3)c2c1	0	0	0	29	0	0
COc1ccc(OC)c(/C=C2\SC(=S)N(Cc3cccnc3)C2=O)c1	0	0	0	0	0	-
O=C(NCc1cccc(F)c1)c1cccc2c1C(=O)c1ccc(N3CCCC3)cc1S2(=O)=O	-	-	0	-	0	-
COc1ccccc1C(=O)n1ccc2ccc(-c3ccc4ccn(Cc5ccc(C#N)cc5)c4c3)cc21	0	0	-	0	-	-
COc1ccccc1CNS(=O)(=O)c1cc(CN2C(=O)c3cccnc3C2=O)ccc1OC	0	0	0	0	0	-
Cc1cc2cc(C(c3nnnn3Cc3ccco3)N3CCCCC3)c(=O)[nH]c2cc1C (stereo unspecified)	0	0	0	30	0	0
CCc1nc2ccc(C(=O)Nc3cccc(NS(C)(=O)=O)c3)cn2c1N(CC)CCOC	0	0	-	0	-	-
O=C(O)CSC1CC(=O)N(c2ccc(F)cc2)C1=O (stereo unspecified)	0	0	-	26	0	0
CCCOc1ccc(N2C(=O)CC(N3CCC(c4nncn4CC)CC3)C2=O)cc1 (stereo unspecified)	0	0	0	39	0	0
Cc1cccc(C)c1NC(=O)COC(=O)c1c2c(nc3ccccc13)/C(=C\c1ccc3c(c1)OCO3)CCC2	22	0	0	145	0	0
O=C(CN1CC[n+]2c(-c3ccccc3)csc21)c1ccc(Br)cc1	0	0	0	48.7	-	54.6
COc1cc(/C=N/N2C(=O)CSC2=S)cc(Br)c1O	0	0	-	0	0	-
CCOC(=O)CC(=O)CSc1nc(-c2cccnc2)ccc1C#N	0	0	0	56	0	0
Nc1[nH]n2c(=O)c3c(nc2c1N=Nc1ccccc1)CCCC3	0	0	0	0	0	-
COC(=O)[C@]12C[C@H](CC(=O)NCc3ccc(OC)c(OC)c3)C(=O)N(Cc3ccc(Cl)cc3Cl)C1=C[C@H](C(C)(C)C)O[C@@H]2C	0	0	-	0	-	-
SMILES	SIAE inh	mABHD4 FP	JMJD2C inh	PRMT1 inh	HTRA1 inhibitor	PRMT1 confirm
COC(=O)[C@]12C[C@H](CC(=O)N3CCSCC3)C(=O)N(Cc3cccc4ccccc34)C1=C[C@H](COCc1ccccc1)O[C@@H]2C	0	0	-	0	-	-
CC(=O)NC1C(=O)N=C(SCC(=O)Nc2c(C)cccc2C)NC1=O (stereo unspecified)	0	0	0	42	0	0
O=C(CCCSc1ccc(Cl)cc1)Nc1cc(S(=O)(=O)N2CCOCC2)ccc1O	0	0	0	48.7	0	21.8
Cc1ccc(S(=O)(=O)N(C)[C@H]2C[C@H]3c4cc(-c5ccccc5C)ccc4CCN3C[C@H]2[C@H](C)O)cc1	0	0	-	0	-	-
Cc1cc2cc(CN(Cc3ccc4c(c3)OCO4)C(=O)c3ccco3)c(=O)[nH]c2cc1C	-	-	0	-	0	-
CCOc1ccc(N2C(=O)CC(NCCc3c[nH]c4ccccc34)C2=O)cc1 (stereo unspecified)	0	0	0	31.1	0	0
